The source made the active and inactive calls. No cut-off for these calls is given here.
Tests used:
[1] = tested on: U-87MG ATCC; test: Cytotoxicity against human U87 cells after 48 hrs by XTT assay; format: functional, cell-based
How it was run: (§1)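 U87 glioma cells kept in ATCC-recommended medium with 10% FBS at 37 °C, 5% CO2. Seeded at 1000 cells/well, exposed to compounds for 48 h. XTT added, then plates held another 4 h at 37 °C. Viability read colorimetrically per the kit protocol; inhibition taken at 100 μM.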

[2] = tested on: HEK293; test: Inhibition of human NF-kappaB in HEK cells by luciferase reporter gene assay; format: cell-based
How it was run: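 HEK293 cells with a chromosomally integrated luciferase reporter under an NF-κB response element. Pathway activation induced by human tumor necrosis factor. After incubation, treated cells were lysed in reporter lysis buffer. Luciferase light output was read on a luminometer.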

[3] = Cytotoxicity against human U87 cells assessed as growth inhibition at 100 uM after 48 hrs by XTT assay; format: functional, U-87MG ATCC; details: U-87 MG, read-out: GI; how it was run: as §1

**Q.** For `C[C@@H]1CC[C@@]2(OC1)O[C@H]1[C@H](O)[C@H]3[C@@H]4[C@H](O)C=C5C[C@@H](O)CC[C@]5(C)[C@H]4CC[C@]3(C)[C@H]1[C@@H]2CO`, which Activity [1] is on record?
**A.** inactive

**Q.** What about the inhibition [2] of the same compound?
**A.** inactive

**Q.** Which Activity [1] does the source give for `C[C@@H]1CC[C@@]2(OC1)O[C@H]1C[C@H]3[C@@H]4[C@@H](O)C=C5C[C@@H](O)CC[C@]5(C)[C@H]4CC[C@]3(C)[C@H]1[C@@H]2C` here?
**A.** inactive

**Q.** What about the inhibition [2] of the same compound?
**A.** inactive

**Q.** For `C[C@@H]1CC[C@@]2(OC1)O[C@H]1C[C@H]3[C@@H]4[C@@H](O)C=C5C[C@@H](O)CC[C@]5(C)[C@H]4CC[C@]3(C)[C@H]1[C@@H]2CO`, which Activity [1] is on record?
**A.** inactive

**Q.** What about the inhibition [2] of the same compound?
**A.** inactive

**Q.** What about the inhibition of growth at 100 µM [3] of the same compound?
**A.** 28.2%

**Q.** With `C[C@@H]1CC[C@@]2(OC1)O[C@H]1C[C@H]3[C@H]4[C@H]([C@H](O)C[C@]3(C)[C@H]1[C@@H]2CO)[C@@]1(C)CC[C@H](O)CC1=C[C@@H]4O` as the compound, how does the inhibition [2] read?
**A.** inactive

**Q.** For `C[C@@H]1CC[C@@]2(OC1)O[C@H]1C[C@H]3[C@@H]4CC=C5C[C@@H](O)CC[C@]5(C)[C@H]4CC[C@]3(C)[C@H]1[C@@H]2C`, which inhibition [2] is on record?
**A.** inactive

**Q.** For `C[C@@H]1CC[C@@]2(OC1)O[C@H]1C[C@H]3[C@@H]4[C@@H](O)C=C5C[C@@H](O)CC[C@]5(C)[C@H]4C[C@@H](O)[C@]3(C)[C@H]1[C@@H]2C`, which Activity [1] is on record?
**A.** inactive

**Q.** And the inhibition [2]?
**A.** inactive

**Q.** For `C[C@@H]1CC[C@@]2(OC1)O[C@H]1C[C@H]3[C@@H]4CCC5=CC(=O)CC[C@]5(C)[C@H]4CC[C@]3(C)[C@H]1[C@@H]2C`, which Activity [1] is on record?
**A.** inactive

**Q.** And the inhibition [2]?
**A.** inactive

**Q.** For `CC(=O)O[C@H]1CC[C@@]2(C)C(=CC[C@H]3[C@@H]4C[C@@H]5O[C@]6(CC[C@@H](C)CO6)[C@@H](C)[C@@H]5[C@@]4(C)CC[C@@H]32)C1`, which Activity [1] is on record?
**A.** inactive

**Q.** And the inhibition [2]?
**A.** inactive

**Q.** With `C[C@@H]1CC[C@@]2(OC1)O[C@H]1C[C@H]3[C@@H]4[C@H](O)C=C5C[C@@H](O)CC[C@]5(C)[C@H]4C[C@@H](O)[C@]3(C)[C@H]1[C@@H]2CO` as the compound, how does the inhibition [2] read?
**A.** inactive

**Q.** Which results are given for `C[C@@H]1CC[C@@]2(OC1)O[C@H]1C[C@H]3[C@@H]4[C@@H](O)C=C5C[C@@H](O)CC[C@]5(C)[C@H]4C[C@@H](O)[C@]3(C)[C@H]1[C@@H]2CO`?
**A.** Activity [1]: inactive; inhibition [2]: inactive

**Q.** For `C[C@@H]1CC[C@@]2(OC1)O[C@H]1C[C@H]3[C@@H]4CC[C@H]5C[C@@H](O)CC[C@]5(C)[C@H]4CC[C@]3(C)[C@H]1[C@@H]2C`, which inhibition [2] is on record?
**A.** inactive
